# Measured values as given in ChEMBL document CHEMBL1122437, “beta 1-selective adrenoceptor antagonists. 1. Synthesis and beta-adrenergic blocking activity of a series of binary (aryloxy)propanolamines” (1983).
# Active and inactive are the calls of the source. The rule behind the calls is not given here.
# Tests used:
# [1] = target: Beta-2 adrenergic receptor (Cavia porcellus) (UniProt Q8K4Z4)
# [2] = target: Beta-1 adrenergic receptor (Cavia porcellus) (UniProt B0FL73)
# [3] = target: Beta-1 adrenergic receptor (Rattus norvegicus) (UniProt P18090); experiment: Beta-1 adrenergic receptor blockade measured as inhibition of tachycardia caused by isoprenaline in anesthetized rats when administered intravenously; format: functional
# Chain of Beta-1 adrenergic receptor (Rattus norvegicus) (P18090 whole entry, looked up): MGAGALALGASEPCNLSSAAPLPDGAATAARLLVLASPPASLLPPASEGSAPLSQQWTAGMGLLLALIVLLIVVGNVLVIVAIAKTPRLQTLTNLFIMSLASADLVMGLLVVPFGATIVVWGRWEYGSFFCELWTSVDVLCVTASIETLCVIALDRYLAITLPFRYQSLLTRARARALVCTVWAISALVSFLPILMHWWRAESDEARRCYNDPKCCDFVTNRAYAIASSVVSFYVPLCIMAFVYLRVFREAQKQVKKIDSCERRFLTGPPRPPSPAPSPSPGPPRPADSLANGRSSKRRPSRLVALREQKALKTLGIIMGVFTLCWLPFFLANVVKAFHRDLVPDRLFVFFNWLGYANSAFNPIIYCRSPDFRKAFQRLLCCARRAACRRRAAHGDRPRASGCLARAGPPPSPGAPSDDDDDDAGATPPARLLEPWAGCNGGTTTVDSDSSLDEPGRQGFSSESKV
# How it was run: (§1)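 Anesthetized rats with a catheterized carotid artery for blood pressure. Heart rate was taken from the pulse signal by cardiotachometer. Tachycardia to isoprenaline (0.2 µg kg-1 iv) was recorded before and after accumulative iv doses of antagonist (0.1 mL 100 g-1). The value is the iv dose giving 50% reduction of the isoprenaline tachycardia.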
# Rattus norvegicus [4] = species on record: Rattus norvegicus; experiment: Ratio of rat Beta-2 to Beta-1 adrenoceptor antagonism; format: functional
# How it was run: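 Anesthetized, carotid-cannulated rats were given isoprenaline (0.2 µg kg-1 iv) before and after accumulative iv antagonist doses. The β1 value is the iv dose halving the tachycardia, read by cardiotachometer from the pulse. The β2 value is the iv dose halving the depressor response. The ratio compares these two doses.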
# Rattus norvegicus [5] = experiment: Beta-1-adrenoceptor blockade measured as inhibition of tachycardia caused by isoprenaline in anesthetized rats when administered intravenously; format: functional; conditions: iv
# How it was run: as §1
# [6] = target: Beta-2 adrenergic receptor (Rattus norvegicus) (UniProt P10608)
# Chain of Beta-2 adrenergic receptor (Rattus norvegicus) (P10608 whole entry, looked up): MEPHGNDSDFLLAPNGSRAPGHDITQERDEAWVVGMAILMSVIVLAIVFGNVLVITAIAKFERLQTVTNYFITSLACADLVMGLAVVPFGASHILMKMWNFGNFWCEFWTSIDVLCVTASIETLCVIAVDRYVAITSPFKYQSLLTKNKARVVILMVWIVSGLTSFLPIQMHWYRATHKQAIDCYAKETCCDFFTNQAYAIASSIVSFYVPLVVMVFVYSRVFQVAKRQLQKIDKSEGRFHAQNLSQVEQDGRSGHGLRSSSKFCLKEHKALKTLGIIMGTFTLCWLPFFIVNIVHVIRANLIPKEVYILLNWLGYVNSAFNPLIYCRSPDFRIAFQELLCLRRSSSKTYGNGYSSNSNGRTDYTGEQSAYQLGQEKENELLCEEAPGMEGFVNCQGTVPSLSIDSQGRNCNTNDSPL
# [7] = target: Beta-1 adrenergic receptor (Rattus norvegicus) (UniProt P18090); experiment: Beta-1 adrenergic receptor blockade measured as inhibition of tachycardia caused by isoprenaline in anesthetized rats when administered intravenously; inactive; format: functional
# How it was run: as §1
# Chain of Beta-2 adrenergic receptor (Cavia porcellus) (Q8K4Z4 whole entry, looked up): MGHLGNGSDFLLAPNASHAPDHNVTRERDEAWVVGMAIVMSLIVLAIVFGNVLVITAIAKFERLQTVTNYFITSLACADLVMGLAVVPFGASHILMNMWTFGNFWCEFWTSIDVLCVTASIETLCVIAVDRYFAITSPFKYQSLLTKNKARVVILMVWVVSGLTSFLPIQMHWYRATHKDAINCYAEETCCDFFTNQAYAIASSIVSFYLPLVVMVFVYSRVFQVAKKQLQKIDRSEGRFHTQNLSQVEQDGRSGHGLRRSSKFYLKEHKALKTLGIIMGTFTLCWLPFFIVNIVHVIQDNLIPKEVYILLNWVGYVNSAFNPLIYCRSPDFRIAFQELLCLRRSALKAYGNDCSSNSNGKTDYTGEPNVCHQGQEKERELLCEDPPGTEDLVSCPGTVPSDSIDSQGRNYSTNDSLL
# Chain of Beta-1 adrenergic receptor (Cavia porcellus) (B0FL73 1-467): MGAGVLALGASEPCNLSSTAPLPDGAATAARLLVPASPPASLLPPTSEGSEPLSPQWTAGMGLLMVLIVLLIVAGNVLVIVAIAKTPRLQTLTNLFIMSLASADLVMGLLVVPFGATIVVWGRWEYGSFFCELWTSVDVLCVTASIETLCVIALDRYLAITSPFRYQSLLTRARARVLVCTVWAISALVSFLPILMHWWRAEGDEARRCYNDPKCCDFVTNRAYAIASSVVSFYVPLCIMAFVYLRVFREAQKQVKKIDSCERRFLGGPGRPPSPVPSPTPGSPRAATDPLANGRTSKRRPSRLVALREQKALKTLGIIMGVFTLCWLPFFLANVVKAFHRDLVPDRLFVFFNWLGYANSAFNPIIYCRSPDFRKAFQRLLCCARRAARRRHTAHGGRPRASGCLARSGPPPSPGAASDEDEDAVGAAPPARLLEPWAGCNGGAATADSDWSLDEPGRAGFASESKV
SMILES,Affinity constant [1] [µM],Affinity constant [2] [µM],ED50 [3] [mg/kg],ED50 [6],ED50 [7],Ratio (Rattus norvegicus [4]),ED50 (Rattus norvegicus [5]) [mg/kg]
CC(C)NC[C@@H](O)COc1ccccc1OCCCCCCCCCCCCCCCCCCCCOc1ccccc1OC[C@@H](O)CNC(C)C,> 10,1.5,–,–,–,–,–
CC(C)NC[C@H](O)COc1cccc(OCCOCCOc2cccc(OC[C@@H](O)CNC(C)C)c2)c1,0.031,1,–,–,–,–,–
CC(C)NC[C@H](O)COc1cccc(OCCCOc2cccc(OC[C@@H](O)CNC(C)C)c2)c1,0.007,0.7,–,–,–,1.56,0.653
CC(C)NC[C@@H](O)COc1ccccc1OCCOCCOCCOc1ccccc1OC[C@@H](O)CNC(C)C,0.00085,0.06,0.082,–,–,1.35,–
CC(C)NC[C@H](O)COc1ccccc1OCCOCCOc1ccccc1OC[C@@H](O)CNC(C)C,0.015,0.15,–,–,–,0.39,0.384
CC(C)NC[C@H](O)COc1ccccc1OCC(O)COc1ccccc1OC[C@@H](O)CNC(C)C,4.4e-05,0.65,–,–,–,0.045,0.993
CC(C)NC[C@H](O)COc1ccccc1OCCOCCOCCOCCOc1ccccc1OC[C@@H](O)CNC(C)C,4e-05,0.055,0.029,–,–,0.55,–
CC(C)NC[C@@H](O)COc1ccccc1OCCCCCCCCCCCCCCOc1ccccc1OC[C@@H](O)CNC(C)C,1,0.2,–,–,–,–,–
CC(C)NC[C@@H](O)COc1ccccc1OCCCCCCCCOc1ccccc1OC[C@@H](O)CNC(C)C,0.046,0.007,–,–,–,–,–
CC(C)NCC(O)COc1cccc2ccccc12 (stereo not given) [PROPRANOLOL],–,–,–,–,–,–,0.143
CC(C)NC[C@@H](O)COc1ccccc1OCCCCCCOc1ccccc1OC[C@@H](O)CNC(C)C,0.4,0.003,–,–,–,0.13,0.399
CC(C)NC[C@H](O)COc1ccccc1OCCCOc1ccccc1OC[C@@H](O)CNC(C)C,0.00064,0.035,–,–,–,0.22,0.768

# The next lines start with results.
Affinity constant [1] [µM],Affinity constant [2] [µM],ED50 [3] [mg/kg],ED50 [6],ED50 [7],SMILES,Ratio (Rattus norvegicus [4]),ED50 (Rattus norvegicus [5]) [mg/kg]
0.42,2.5,–,–,–,CC(C)NC[C@H](O)COc1ccc(OCCCCCCCCCCCCCCCCCCCCOc2ccc(OC[C@@H](O)CNC(C)C)cc2)cc1,–,–
0.23,0.1,0.282,–,–,CC(C)NC[C@H](O)COc1ccc(OCCOCCOCCOCCOc2ccc(OC[C@@H](O)CNC(C)C)cc2)cc1,> 70,–
> 10,0.01,–,–,–,CC(C)NC[C@H](O)COc1ccc(OCCCCCCOc2ccc(OC[C@@H](O)CNC(C)C)cc2)cc1,3.3,0.776
0.24,0.2,–,–,–,CC(C)NC[C@H](O)COc1ccc(OCCCOc2ccc(OC[C@@H](O)CNC(C)C)cc2)cc1,> 1.74,1.15
0.36,0.01,–,–,–,CC(C)NC[C@H](O)COc1ccc(OCCOCCOc2ccc(OC[C@@H](O)CNC(C)C)cc2)cc1,192,0.052
> 10,0.022,–,inactive,inactive,CC(C)NC[C@H](O)COc1ccc(OCCCCCCCCCCOc2ccc(OC[C@@H](O)CNC(C)C)cc2)cc1,–,–
0.015,1,–,–,–,CC(C)NC[C@@H](O)COc1ccccc1OCCCCCCCCCCCCOc1ccccc1OC[C@@H](O)CNC(C)C,–,–
> 10,2.2,–,–,–,CC(C)NC[C@H](O)COc1ccc(OCCCCCCCCCCCCCCOc2ccc(OC[C@@H](O)CNC(C)C)cc2)cc1,–,–
0.17,0.004,0.491,–,–,CC(C)NC[C@@H](O)COc1ccccc1OCCCCCCCCCCOc1ccccc1OC[C@@H](O)CNC(C)C,0.26,–
10,0.1,–,–,–,CC(C)NC[C@H](O)COc1ccc(OCCCCCCCCCCCCOc2ccc(OC[C@@H](O)CNC(C)C)cc2)cc1,–,–
0.03,0.01,0.05,–,–,CC(C)NC[C@H](O)COc1ccc(OCCOCCOCCOc2ccc(OC[C@@H](O)CNC(C)C)cc2)cc1,185,–
1.5,0.44,–,–,–,CC(C)NC[C@H](O)COc1ccc(OCCCCCCCCOc2ccc(OC[C@@H](O)CNC(C)C)cc2)cc1,–,–
